From ChEMBL document CHEMBL5724801, “EUbOPEN Chemogenomics Library - Multiplex” (2024)
“And” between values parts separate entries of the source, which are not always exact repeats. Identical values can stand only once.

System: Fibroblast
Experiment: Multiplex assay against human fibroblast
Type: toxicity, cell-based
Method in brief: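 Four dyes were applied at seeding to live cells: Hoechst33342, BioTracker Green Microtubule Cytoskeleton Dye, MitoTracker Red and Annexin V Alexa Fluor 680. Imaging after compound addition used a CQ1 microscope at 37°C and 5% CO2. CellPathfinder machine-learning gating then sorted cells into Hoechst high-intensity objects or normal cells, normal cells into healthy, pyknosed or fragmented nuclei, and pyknosed cells into mitotic or apoptotic, with tubulin, mitochondrial-mass and membrane-permeability phenotypes given as per cents of healthy-nucleus cells.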

[1] = 12 h, 1 µM, compound concentration 1 uM
[2] = 12 h, 10 µM, compound concentration 10 uM
[3] = 24 h, 1 µM, compound concentration 1 uM
[4] = 24 h, 10 µM, compound concentration 10 uM
[5] = 48 h, 1 µM, compound concentration 1 uM
[6] = 48 h, 10 µM, compound concentration 10 uM

SMILES: CC(C)(C)c1cc(NC(=O)Nc2ccc(-c3cn4c(n3)sc3cc(OCCN5CCOCC5)ccc34)cc2)no1 [QUIZARTINIB]
- Population Apoptotic (%) [1]: 42% and 41%
- Population Fragmented Nuclei (%) [1]: 16% and 24%
- Population Healthy Nuclei (%) [1]: 65% and 52%
- Population Hoechst High Intensity Objects (%) [1]: 2%
- Population Membrane Permeable-Phenotype (%) [1]: 0% and 1%
- Population Mitochondria Different-Phenotype (%) [1]: 7% and 5%
- Population Mitotic Cells (%) [1]: 57% and 58%
- Population Normal (%) [1]: 97%
- Population Pyknosed Nuclei (%) [1]: 17% and 23%
- Population Tubulin-Different-Phenotype (%) [1]: 31% and 41%
- Total Cell Count [1]: 150 and 137
- Population Apoptotic (%) [2]: 43% and 48%
- Population Fragmented Nuclei (%) [2]: 34% and 35%
- Population Healthy Nuclei (%) [2]: 56% and 45%
- Population Hoechst High Intensity Objects (%) [2]: 3% and 5%
- Population Membrane Permeable-Phenotype (%) [2]: 0% and 5%
- Population Mitochondria Different-Phenotype (%) [2]: 10% and 5%
- Population Mitotic Cells (%) [2]: 56% and 51%
- Population Normal (%) [2]: 96% and 94%
- Population Pyknosed Nuclei (%) [2]: 8% and 18%
- Population Tubulin-Different-Phenotype (%) [2]: 75% and 70%
- Total Cell Count [2]: 190 and 162
- Population Apoptotic (%) [3]: 58% and 42%
- Population Fragmented Nuclei (%) [3]: 14% and 25%
- Population Healthy Nuclei (%) [3]: 72% and 61%
- Population Hoechst High Intensity Objects (%) [3]: 1% and 3%
- Population Membrane Permeable-Phenotype (%) [3]: 0% and 2%
- Population Mitochondria Different-Phenotype (%) [3]: 6%
- Population Mitotic Cells (%) [3]: 41% and 57%
- Population Normal (%) [3]: 98% and 96%
- Population Pyknosed Nuclei (%) [3]: 12% and 13%
- Population Tubulin-Different-Phenotype (%) [3]: 32% and 44%
- Total Cell Count [3]: 137 and 152
- Population Apoptotic (%) [4]: 75% and 39%
- Population Fragmented Nuclei (%) [4]: 33% and 40%
- Population Healthy Nuclei (%) [4]: 57% and 46%
- Population Hoechst High Intensity Objects (%) [4]: 1% and 4%
- Population Membrane Permeable-Phenotype (%) [4]: 0% and 1%
- Population Mitochondria Different-Phenotype (%) [4]: 21% and 10%
- Population Mitotic Cells (%) [4]: 25% and 60%
- Population Normal (%) [4]: 98% and 95%
- Population Pyknosed Nuclei (%) [4]: 8% and 13%
- Population Tubulin-Different-Phenotype (%) [4]: 71% and 70%
- Total Cell Count [4]: 190 and 179
- Population Apoptotic (%) [5]: 75% and 42%
- Population Fragmented Nuclei (%) [5]: 19% and 30%
- Population Healthy Nuclei (%) [5]: 71% and 60%
- Population Hoechst High Intensity Objects (%) [5]: 8% and 3%
- Population Membrane Permeable-Phenotype (%) [5]: 0% and 1%
- Population Mitochondria Different-Phenotype (%) [5]: 5% and 8%
- Population Mitotic Cells (%) [5]: 25% and 57%
- Population Normal (%) [5]: 91% and 96%
- Population Pyknosed Nuclei (%) [5]: 9%
- Population Tubulin-Different-Phenotype (%) [5]: 38% and 34%
- Total Cell Count [5]: 145 and 158
- Population Apoptotic (%) [6]: 79% and 60%
- Population Fragmented Nuclei (%) [6]: 30% and 44%
- Population Healthy Nuclei (%) [6]: 56% and 50%
- Population Hoechst High Intensity Objects (%) [6]: 7% and 3%
- Population Membrane Permeable-Phenotype (%) [6]: 0% and 2%
- Population Mitotic Cells (%) [6]: 20% and 40%
- Population Normal (%) [6]: 92% and 96%
- Population Pyknosed Nuclei (%) [6]: 13% and 5%
- Population Tubulin-Different-Phenotype (%) [6]: 74% and 59%
- Total Cell Count [6]: 195
